# A selection: hits, their analogues and other compounds. The true share with any hit is near 2.9%.
# PfM18AAP inh-1: PfM18AAP inhibitors, malaria aminopeptidase, primary screen, biochemical, QFRET, recombinant enzyme; M18 aspartyl aminopeptidase (Plasmodium falciparum 3D7); inhibition, % at 7.35 µM; H-Glu-NHMec fluorogenic cleavage; AID 1822, 2009; hit rate 1.2% among 290,000;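 active = inhibition above the campaign mean inhibition over all tested compounds plus 3 SD, cut at about 28% in these data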
# RBBP9 inhibitor: human RBBP9 inhibitors, primary screen, biochemical, fluorescence polarization, FP-Rh probe, HTS | Serine hydrolase RBBP9 (Homo sapiens), O75884 | recombinant RBBP9 | inhibition, % at 7.94 µM | hit rate 0.2% among 220,000;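 active = inhibition above the campaign mean of all tested compounds plus 3 SD, cut at about 14% in these data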
#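 System: RBBP9 protein / Quantity: 2.5 µM RBBP9 dispensing solution, before mixing / Also added: Serine-hydrolase probe FP-Rh, 375 nM pre-mixing / Dosing: 7.94 µM single dose, 0.794% DMSO / Timing: enzyme-compound preincubation 30 min, then probe labeling 45 min, 25 °C / Signal: FP readout at 525/598 nm / Controls: DMSO-treated enzyme wells and wells lacking RBBP9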
# RanGTP-Impb inh: inhibitors of RanGTP-importin-beta interaction, primary screen, biochemical, FRET, CFP-Ran, YFP-importin-beta, homogeneous. cell-free CFP-Ran/YFP-importin-beta FRET ratio. Ran GTPase (GTP-bound) - importin-beta complex. hit rate 1.1% among 300,000. inhibition, % (test concentration not listed). AID 2216, 2009;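 active = more than half of the replicate wells show a fall in the fluorescence ratio signal beyond about 16%, limit read from the data, passing the limit was not always enough; inconclusive = exactly half of the replicate wells pass the set limit; inactive = fewer than half of replicates pass the limit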
# Runt-CBFb FRET: inhibitors of RUNX1 Runt–CBFb binding, primary screen, biochemical, FRET, Cerulean-Runt, Venus-CBFb, uHTS | hit rate 0.46% among 220,000 | Runt-related transcription factor 1 (Homo sapiens) + Core-binding factor subunit beta … | Cerulean-Runt/Venus-CBFb FRET ratio 530/480, 1 h | AID 1496, 2009 | inhibition, % at 20 µM;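 active = inhibition over about 50% at 20 µM in the single-dose screen, limit read from the data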
# Target sequence (Q01196 whole entry, looked up): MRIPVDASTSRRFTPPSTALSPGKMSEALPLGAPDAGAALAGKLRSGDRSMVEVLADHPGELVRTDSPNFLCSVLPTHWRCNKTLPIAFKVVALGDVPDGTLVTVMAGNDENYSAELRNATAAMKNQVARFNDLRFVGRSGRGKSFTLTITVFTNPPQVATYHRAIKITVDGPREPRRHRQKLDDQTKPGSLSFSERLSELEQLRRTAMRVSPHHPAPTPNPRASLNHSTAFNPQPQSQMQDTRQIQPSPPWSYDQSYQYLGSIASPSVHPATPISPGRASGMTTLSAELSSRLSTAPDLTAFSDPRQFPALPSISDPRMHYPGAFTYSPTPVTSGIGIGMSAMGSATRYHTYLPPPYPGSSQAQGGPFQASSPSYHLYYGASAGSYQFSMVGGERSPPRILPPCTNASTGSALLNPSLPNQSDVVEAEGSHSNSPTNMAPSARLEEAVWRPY
# Target sequence (Q13951 whole entry, looked up): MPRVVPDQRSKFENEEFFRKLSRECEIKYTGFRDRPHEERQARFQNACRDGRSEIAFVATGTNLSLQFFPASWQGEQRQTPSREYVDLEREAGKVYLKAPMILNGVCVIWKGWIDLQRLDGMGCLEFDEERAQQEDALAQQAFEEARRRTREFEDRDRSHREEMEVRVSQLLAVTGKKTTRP
#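 Buffer or medium: Tris pH 7.5 buffer with BSA. Assay system: Cerulean-labeled Runt domain protein. Amount: each fluorescent fusion protein 100 nM. Read-out basis: loss of energy transfer signal. Incubation: 1 h compound exposure, room temperature. Probe or stimulus: Venus-CBFb binding partner, 100 nM. Detection: FRET, excitation 422 nm, emission at 530 and 480 nm.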
# Runt-SMMHC FRET: inhibitors of RUNX1 Runt–CBFb-SMMHC binding, primary screen, biochemical, FRET, Cerulean-Runt, Venus-CBFb-SMMHC, uHTS; hit rate 0.74% among 220,000; Cerulean-Runt/Venus-CBFb-SMMHC FRET ratio 530/480, 1 h; inhibition, % at 20 µM; Runt-related transcription factor 1 (Homo sapiens) + Core-binding factor subunit beta …;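 active = mean inhibition across duplicate retests at 20 µM reaching about 50%, limit read from the data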;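 also: inhibitors lower the FRET ratio by blocking Runt binding to CBFb-SMMHC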
# Hck Nef HTS: inhibitors of Nef-activated human Hck kinase, primary screen, biochemical, Z-Lyte FRET, 384-well, Hck-YEEI; Tyrosine-protein kinase HCK (Homo sapiens), P08631; Recombinant Hck-YEEI plus Nef, Z-Lyte FRET kinase assay; inhibition, % at 20 µM; hit rate 0.68% among 220,000; AID 463187, 2010;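 active = Hck-Nef kinase inhibition above about 50%, limit read from the data; inactive = inhibition below that limit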
# PfM18AAP inh-2: PfM18AAP inhibitors, malaria aminopeptidase, confirmation, biochemical, QFRET, recombinant enzyme, triplicate | shares compounds with PfM18AAP inh-1 | H-Glu-NHMec fluorogenic cleavage | inhibition, % at 7.35 µM | hit rate 28% among 2,400 | AID 2170, 2009;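 active = mean inhibition over replicate wells above the hit cutoff set for the earlier primary screen, cut at about 29% in these data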
# CTSL1 confirm: cathepsin L1 inhibitors, retest, confirmation, counter-screen for PFM18AAP inhibitor project, biochemical, QFRET, triplicate | inhibition, % at 5.96 µM | purified cathepsin L1, Z-Leu-Arg-MCA fluorescence | 2,400 tested, under 10 active | shares compounds with PfM18AAP inh-1;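 active = average inhibition across replicates above the hit cutoff set in the earlier primary screen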
# Hits are given with their value; - = inactive; ? = inconclusive; . = not tested or not shown.
SMILES,PfM18AAP inh-1,RBBP9 inhibitor,RanGTP-Impb inh,Runt-CBFb FRET,Runt-SMMHC FRET,Hck Nef HTS,PfM18AAP inh-2,CTSL1 confirm
CC(OC(=O)CC1CCCCC1)C(=O)Nc1cccc(C#N)c1 (stereo unspecified),.,.,-,.,.,.,.,.
COC(=O)CN=Cc1c(C)[nH]n(-c2ccccc2)c1=O,-,-,-,-,-,-,.,.
Cc1ccc(S(=O)(=O)Nc2ccc(O)c(Sc3ncn[nH]3)c2)cc1,56,-,-,-,-,-,-,-
COc1ccc2cc(CN(Cc3ccco3)Cc3nnnn3C3CCCCC3)c(=O)[nH]c2c1,35,-,-,-,-,-,-,-
CC(C)Cc1nnc(NC(=O)CSc2ncn[nH]2)s1,38,-,-,-,-,-,40,-
Cc1cccc(NC(=S)NC2CCCC2)n1,44,-,-,-,-,-,-,-
O=C1NC(c2ccccn2)Nc2sc3c(c21)CCC3 (stereo unspecified),-,-,-,-,-,-,.,.
COc1ccccc1OC(=O)CCc1nc2ccccc2s1,37.6,-,-,-,-,-,-,-
CN(Cc1cccnc1)C(=O)CCCc1c[nH]c2ccccc12,-,.,-,.,.,.,.,.
COC(=O)c1ccccc1CSc1nsc(/C=C/N(C)C)c1C#N,48.0,.,-,.,.,.,-,-
CCN(CC)S(=O)(=O)c1cc([N+](=O)[O-])ccc1NNC(=O)Nc1ccc(Cl)c(Cl)c1,50,-,-,-,-,-,-,-
O=C(O)[C@@H]1Cc2ccccc2N1,-,-,-,-,-,-,.,.
O=C(Nc1ccccc1O)c1ccccc1O,34.0,-,-,-,-,-,29.3,-
COc1cccc(NC(=O)Cn2c(=O)n(C)c(=O)c3sc4c(c32)COC(C)(C)C4)c1,-,.,-,.,.,.,.,.
Cc1c(NC(=O)C(C)OC(=O)c2ccc([N+](=O)[O-])s2)c(=O)n(-c2ccccc2)n1C (stereo unspecified),-,-,-,-,-,-,.,.
Cc1nnc(N/N=C/c2cc(C)n(-c3ccc(F)cc3)c2C)n1N,53.3,-,-,-,-,-,-,-
Cc1oc2c(O)c(O)ccc2c(=O)c1-c1cnn(-c2ccccc2)c1,32,-,-,-,-,-,-,-
O=CN1CCN(S(=O)(=O)c2ccc(S(=O)(=O)NC3CCCCC3)cc2)CC1,-,.,?,.,.,.,.,.
Cc1ccc([N+](=O)[O-])cc1S(=O)(=O)Nc1ccc(OCC(=O)N2CCOCC2)cc1,-,.,-,.,.,.,.,.
Cc1ccc(-n2c(=O)cc(N3CCC(C)CC3)[nH]c2=O)cc1,-,-,-,-,-,-,.,.
O=C(O)C1OC(Oc2c(-c3ccc(O)c(O)c3)oc3cc(O)cc(O)c3c2=O)C(O)C(O)C1O (stereo unspecified),65,-,-,-,-,-,43,-
COCCn1c(=S)[nH]c2ccc(N(C)C)cc2c1=O,40,-,?,-,-,-,-,-
CC1=N/C(=C\c2ccccc2Cl)C(=O)O1,.,.,-,.,.,.,.,.
O=C(Nc1ccccc1)Nn1cnnc1,56.4,.,-,.,.,.,40.0,-
O=C1CCCC(O)=C1N=Nc1ccc(C(=O)O)cc1,-,-,-,-,-,-,.,.
CCN1C(=O)/C(=C2/C=Cc3cc(C)ccc3N2CC)N(C)C1=S,-,-,-,-,-,-,.,.
Cc1cccc(C)c1NC(=O)CN(C)C(=O)CN1C(=O)NC2(CCCC2)C1=O,.,.,-,.,.,.,.,.
O=C(Nc1ccccc1C(=O)N1CCCCC1)c1ccc(Cl)cc1Cl,-,.,-,.,.,.,.,.
CCCN=C1N/C(=C\c2ccco2)C(=O)N1c1ccccc1,-,-,-,-,-,-,.,.
Cc1cc(F)ccc1S(=O)(=O)Nc1ccc(O)c(Sc2ncn[nH]2)c1,52,.,-,.,.,.,-,-
